These results are taken from ChEMBL document CHEMBL1149561, “Synthesis of benzothiazole semicarbazones as novel anticonvulsants--the role of hydrophobic domain” (Bioorg Med Chem Lett, 2007).

Data set [1] relates to Mus musculus. Kind of data set: Anticonvulsant activity in Swiss Albino mouse at 30 mg/kg after 0.5 hrs by MES screen test. Format: functional. The procedure, abridged: (§1)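 Swiss albino mice (25–30 g) given 30 mg/kg i.p. Maximal electroshock (MES) seizure test run 0.5 and 4 h after dosing. Activity read out as % of animals protected. Phenytoin at 30 mg/kg i.p. served as standard.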

Data set [2] deals with Mus musculus. Description: Anticonvulsant activity in swiss Albino mouse at 30 mg/kg after 4 hrs by MES screen test. Format: functional. The procedure, abridged: as §1
Data set [3] relates to Mus musculus. Description: Neurotoxicity in Swiss Albino mouse at 30 mg/kg after 4 hrs by rotarod test. The following applies: in vivo. Format: toxicity, organism-based. On the set-up: dose 30 mg/kg. The procedure, abridged: (§2)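 Swiss albino mice received 30 mg/kg i.p. Motor impairment scored on the rotarod 0.5 and 4 h after dosing. Results given as number of animals showing toxicity over number tested.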
A general note: Falling from the rotarod earlier than controls is read as motor impairment.

In data set [4] the test system is Mus musculus. Description: Neurotoxicity in Swiss Albino mouse at 30 mg/kg after 0.5 hrs by rotarod test. Set-up: dose 30 mg/kg. Conditions: in vivo; call rule not given here. Format: toxicity, organism-based. The procedure, abridged:
as §2

The nature of data set [5]: Lipophilicity, log P of the compound. Conditions: octanol/water. Format: physicochemical.

As a reminder, the logP is a log measure of how a compound divides between an organic and an aqueous phase. Higher therefore signals a more lipophilic compound.

For `COc1ccc(/C(C)=N/NC(=O)Nc2nc3ccc(C)cc3s2)cc1`, the Activity is listed as 83.3% in the data set with Mus musculus [1], 83.3% in the data set with Mus musculus [2], “Not Active” in the data set with Mus musculus [3] and “Not Active” in the data set on Mus musculus [4].
With `COc1ccc2nc(NC(=O)N/N=C(\C)c3ccc(O)cc3)sc2c1`, the Activity in the data set with Mus musculus [1] is 66.6%; in the data set on Mus musculus [2], 50%.
Regarding `COc1ccc(/C(C)=N/NC(=O)Nc2nc3ccc(OC)cc3s2)cc1`, the Activity is 83.3% in the data set on Mus musculus [1], 83.3% with Mus musculus [2], “Not Active” with Mus musculus [3] and “Not Active” in the data set with Mus musculus [4].
As to `C/C(=N\NC(=O)Nc1nc2ccc(Cl)cc2s1)c1ccc(O)cc1`, the Activity with Mus musculus [1] and in the data set on Mus musculus [2] was 50% in each case.
On to `C/C(=N\NC(=O)Nc1nc2ccc(C)cc2s1)c1ccc(O)cc1`, for which the Activity in the data set on Mus musculus [1] and with Mus musculus [2] was 66.6% in each case.
For `COc1ccc2nc(NC(=O)N/N=C(\C)c3ccccc3)sc2c1`, the Activity is listed as 83.3% in the data set with Mus musculus [1], 66.6% with Mus musculus [2], “Not Active” in the data set with Mus musculus [3] and “Not Active” in the data set on Mus musculus [4].
Regarding `COc1ccc(/C(C)=N/NC(=O)Nc2nc3ccc(Cl)cc3s2)cc1`, the Activity with Mus musculus [1] and in the data set on Mus musculus [2] was 66.6% in each case.
`C/C(=N\NC(=O)Nc1nc2ccc(C)cc2s1)c1ccccc1`: the Activity with Mus musculus [1] and in the data set with Mus musculus [2] was 33.3% each time.
In the case of `C/C(=N\NC(=O)Nc1nc2ccc(C)cc2s1)c1ccc([N+](=O)[O-])cc1`, the Activity in the data set on Mus musculus [1] is listed as 100%; with Mus musculus [2], 100%; in the data set with Mus musculus [3], “Not Active”; in the data set on Mus musculus [4], “Not Active”. In data set [5], this compound yielded a logP of 3.22.
As to `COc1ccc2nc(NC(=O)NN=C(c3ccccc3)c3ccccc3)sc2c1`, the Activity with Mus musculus [1] is given as 100%; in the data set with Mus musculus [2], 100%; in the data set on Mus musculus [3] it was “Not Active”; in the data set with Mus musculus [4], “Not Active”.
In the case of `O=C(NN=C(c1ccccc1)c1ccccc1)Nc1nc2ccc(Cl)cc2s1`, the Activity in the data set with Mus musculus [1] is on record as 50%; in the data set on Mus musculus [2] it was 33.3%.
For `Cc1ccc2nc(NC(=O)NN=C(c3ccccc3)c3ccccc3)sc2c1`, the Activity in the data set on Mus musculus [1] and in the data set with Mus musculus [2] was 33.3% in each case.
Take `C/C(=N\NC(=O)Nc1nc2ccc(Cl)cc2s1)c1ccccc1`: the Activity in the data set with Mus musculus [1] is given as 100%; in the data set with Mus musculus [2] it was 83.3%; with Mus musculus [3] it was “Not Active”; in the data set on Mus musculus [4], “Not Active”. This compound also registered a logP in data set [5] of 3.12.
For the compound `C/C(=N\NC(=O)Nc1nc2ccc(Cl)cc2s1)c1ccc([N+](=O)[O-])cc1`, the Activity in the data set with Mus musculus [1] and in the data set on Mus musculus [2] was 33.3% in each case.
Turning to `COc1ccc2nc(NC(=O)N/N=C(\C)c3ccc([N+](=O)[O-])cc3)sc2c1`, the Activity in the data set with Mus musculus [1] was 100%; in the data set with Mus musculus [2], 100%; with Mus musculus [3], “Not Active”; with Mus musculus [4], “Not Active”.
As for `O=C1NC(=O)C(c2ccccc2)(c2ccccc2)N1` [PHENYTOIN], the Activity was 100% in the data set with Mus musculus [1], 100% with Mus musculus [2], “Not Active” in the data set on Mus musculus [3] and “Not Active” in the data set with Mus musculus [4].
